Active and inactive are the calls of the source. The calls are words filed in the database; no cut-off is given here.
Tests used:
[1] = target: T1, Glutamate carboxypeptidase 2 (Homo sapiens, UniProt Q04609); test: Binding affinity to PSMA in human LNCaP cells assessed as cell surface binding in Tris-buffered saline buffer; type: cell-based
Summary of the method: (§1)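 Cells washed twice in ice-cold TBS pH 7.4, then held 20 min at 4°C with 0.02 MBq 99mTc-labeled tracer, with or without test compound, in TBS, PBS or 100% calf serum. Washed three times in TBS, gamma-counted, affinity taken from curve fit; mean ± S.D.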

[2] = target: T1, Glutamate carboxypeptidase 2; test: Binding affinity to PSMA in human LNCaP cells assessed as cell surface binding in phosphate-buffered saline buffer; type: cell-based
Summary of the method: as §1, with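 “Live-cell homologous competition; cells grown in RPMI 1640 with 10% FBS at 37°C and 5% CO2. Cells” for “Cells”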

[3] = target: T1, Glutamate carboxypeptidase 2; test: Binding affinity to PSMA in human LNCaP cells assessed as cell surface binding in presence of 100% calf serum; type: cell-based
Summary of the method: as §1, with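 “Live-cell homologous competition; cells grown in RPMI 1640 with 10% FBS at 37°C and 5% CO2. Cells” for “Cells”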

[4] = target: T1, Glutamate carboxypeptidase 2; test: Binding affinity to PSMA in human PC3 cells assessed as cell surface binding in Tris-buffered saline buffer; type: cell-based; conditions: for Activity: PC-3; summary of the method: as §1
[5] = target: T1, Glutamate carboxypeptidase 2; test: Binding affinity to PSMA in human PC3 cells assessed as cell surface binding in phosphate-buffered saline buffer; type: cell-based
Summary of the method: as §1, with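 “Live-cell homologous competition; cells grown in RPMI 1640 with 10% FBS at 37°C and 5% CO2. Cells” for “Cells”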

[6] = target: T1, Glutamate carboxypeptidase 2; test: Binding affinity to PSMA in human PC3 cells assessed as cell surface binding in presence of 100% calf serum; type: cell-based, PC-3
Summary of the method: as §1, with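 “Live-cell homologous competition; cells grown in RPMI 1640 with 10% FBS at 37°C and 5% CO2. Cells” for “Cells”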
Target sequence in this assay (Q04609 whole entry): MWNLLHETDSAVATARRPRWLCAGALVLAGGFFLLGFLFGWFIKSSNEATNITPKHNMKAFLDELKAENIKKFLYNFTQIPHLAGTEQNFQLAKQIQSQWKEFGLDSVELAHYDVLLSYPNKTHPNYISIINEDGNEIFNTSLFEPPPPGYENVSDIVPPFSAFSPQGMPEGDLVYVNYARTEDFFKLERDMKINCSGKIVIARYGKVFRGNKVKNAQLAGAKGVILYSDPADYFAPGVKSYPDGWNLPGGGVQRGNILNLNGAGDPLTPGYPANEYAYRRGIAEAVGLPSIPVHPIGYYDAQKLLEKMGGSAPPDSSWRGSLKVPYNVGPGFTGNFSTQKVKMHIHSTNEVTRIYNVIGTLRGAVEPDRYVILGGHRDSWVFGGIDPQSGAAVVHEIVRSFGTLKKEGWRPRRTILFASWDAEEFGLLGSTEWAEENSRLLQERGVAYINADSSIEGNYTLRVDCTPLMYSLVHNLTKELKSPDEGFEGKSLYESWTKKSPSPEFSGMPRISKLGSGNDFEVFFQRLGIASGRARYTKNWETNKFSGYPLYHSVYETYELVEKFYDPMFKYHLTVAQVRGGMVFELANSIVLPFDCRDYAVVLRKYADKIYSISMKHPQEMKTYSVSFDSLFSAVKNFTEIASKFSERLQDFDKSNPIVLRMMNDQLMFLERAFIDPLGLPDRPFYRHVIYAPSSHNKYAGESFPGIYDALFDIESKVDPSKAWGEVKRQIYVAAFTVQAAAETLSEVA

[7] = target: T1, Glutamate carboxypeptidase 2; test: Binding affinity to PSMA in living human LNCaP cells assessed as cell surface binding at 2 uM in presence of 100% calf serum by NIR fluorescence imaging; type: cell-based
Summary of the method: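 Exponentially growing LNCaP cells at 75% confluence on glass coverslips, exposed to 2 μM compound in 0.2 mL 100% calf serum for 20 min at room temperature. Washed three times in serum, fixed in 2% paraformaldehyde 10 min, permeabilized with PBS-0.1% Tween-20 and mounted. Phase-contrast and NIR images taken on a four-channel NIR fluorescence microscope at identical exposure and normalization.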
Target sequence in this assay (Q04609 whole entry, looked up): as the sequence (Q04609 whole entry) above

SMILES | Kd [1] [nM] | Activity [3] | Activity [4] | Activity [1] | Kd [2] [nM] | further results
N[C@@H](CCP(=O)(O)CC(CCC(=O)O)C(=O)O)C(=O)O (stereo partly specified) | 10.5 | inactive | – | – | – | Activity [2]: inactive
NC12CC3(CCC(=O)O)CC(CCC(=O)O)(C1)CC(CCC(=O)O)(C2)C3 | – | – | inactive | inactive | – | Activity [2]: inactive; Activity ([5]; PC-3): inactive
CC(C)(C)OC(=O)NC12CC3(CCC(=O)N[C@@H](CCP(=O)(O)CC(CCC(=O)O)C(=O)O)C(=O)O)CC(CCC(=O)N[C@@H](CCP(=O)(O)CC(CCC(=O)O)C(=O)O)C(=O)O)(CC(CCC(=O)N[C@@H](CCP(=O)(O)CC(CCC(=O)O)C(=O)O)C(=O)O)(C3)C1)C2 (stereo partly specified) | 0.6 | 0.9 nM | – | – | 0.8 | Kd [4]: 0.2 nM; Kd [5]: 0.3 nM; Kd [6]: 0.6 nM
CC1(C)C(/C=C/C2=C(Oc3ccc(S(=O)(=O)O)cc3)C(=C/C=C3/N(CCCCS(=O)(=O)O)c4ccc(S(=O)(=O)O)cc4C3(C)C)/CCC2)=[N+](CCCCCC(=O)NCCCCCC(=O)NC23CC4(CCC(=O)N[C@@H](CCP(=O)(O)CC(CCC(=O)O)C(=O)O)C(=O)O)CC(CCC(=O)N[C@@H](CCP(=O)(O)CC(CCC(=O)O)C(=O)O)C(=O)O)(CC(CCC(=O)N[C@@H](CCP(=O)(O)CC(CCC(=O)O)C(=O)O)C(=O)O)(C4)C2)C3)c2ccc(S(=O)(=O)[O-])cc21 (stereo partly specified) | 0.5 | 0.4 nM | – | – | 0.5 | –
CC(C)(C)OC(=O)NCCCCCC(=O)NC12CC3(CCC(=O)N[C@@H](CCP(=O)(O)CC(CCC(=O)O)C(=O)O)C(=O)O)CC(CCC(=O)N[C@@H](CCP(=O)(O)CC(CCC(=O)O)C(=O)O)C(=O)O)(CC(CCC(=O)N[C@@H](CCP(=O)(O)CC(CCC(=O)O)C(=O)O)C(=O)O)(C3)C1)C2 (stereo partly specified) | 0.4 | – | – | – | 0.5 | Kd [3]: 0.7 nM
CC1(C)C(/C=C/C2=C(Oc3ccc(S(=O)(=O)O)cc3)C(=C/C=C3/N(CCCCS(=O)(=O)O)c4ccc(S(=O)(=O)[O-])cc4C3(C)C)/CCC2)=[N+](CCCCCC(=O)NCCCCCC(=O)NC23CC4(CCC=O)CC(CCC=O)(CC(CCC(=O)N[C@@H](CCP(=O)(O)CC(CCC(=O)O)C(=O)O)C(=O)O)(C4)C2)C3)c2ccc(S(=O)(=O)O)cc21 (stereo partly specified) | 5.4 | – | – | – | – | –
CC1(C)C(/C=C/C2=C(Oc3ccc(S(=O)(=O)O)cc3)C(=C/C=C3/N(CCCCS(=O)(=O)O)c4ccc(S(=O)(=O)O)cc4C3(C)C)/CCC2)=[N+](CCCCCC(=O)O)c2ccc(S(=O)(=O)[O-])cc21 | – | – | inactive | inactive | – | –
CC1(C)C(/C=C/C2=C(Oc3ccc(S(=O)(=O)O)cc3)C(=C/C=C3/N(CCCCS(=O)(=O)O)c4ccc(S(=O)(=O)O)cc4C3(C)C)/CCC2)=[N+](CCCCCC(=O)N[C@@H](CCP(=O)(O)CC(CCC(=O)O)C(=O)O)C(=O)O)c2ccc(S(=O)(=O)[O-])cc21 (stereo partly specified) | – | inactive | – | – | – | Activity [2]: inactive
CC1(C)C(/C=C/C2=C(Oc3ccc(S(=O)(=O)O)cc3)C(=C/C=C3/N(CCCCS(=O)(=O)O)c4ccc(S(=O)(=O)O)cc4C3(C)C)/CCC2)=[N+](CCCCCC(=O)NCCCCCC(=O)NC23CC4(CCC=O)CC(CCC=O)(CC(CCC(=O)N[C@@H](CCP(=O)(O)CC(CCC(=O)O)C(=O)O)C(=O)O)(C4)C2)C3)c2ccc(S(=O)(=O)[O-])cc21 (stereo partly specified) | – | inactive | – | – | – | Activity [2]: inactive
CC1(C)C(/C=C/C2=C(Oc3ccc(S(=O)(=O)O)cc3)C(=C/C=C3/N(CCCCS(=O)(=O)O)c4ccc(S(=O)(=O)[O-])cc4C3(C)C)/CCC2)=[N+](CCCCCC(=O)NCCCCCC(=O)NC23CC4(CCC=O)CC(CCC(=O)N[C@@H](CCP(=O)(O)CC(CCC(=O)O)C(=O)O)C(=O)O)(CC(CCC(=O)N[C@@H](CCP(=O)(O)CC(CCC(=O)O)C(=O)O)C(=O)O)(C4)C2)C3)c2ccc(S(=O)(=O)O)cc21 (stereo partly specified) | 1.3 | – | – | – | 1.9 | Kd [3]: 1.7 nM
CC1(C)C(/C=C/C2=C(Oc3ccc(S(=O)(=O)[O-])cc3)C(=C/C=C3/Nc4ccccc4C3(C)C)/CCC2)=[N+](CCCCCC(=O)NC23CC4(CCC(=O)N[C@@H](CCP(=O)(O)CC(CCC(=O)O)C(=O)O)C(=O)O)CC(CCC(=O)N[C@@H](CCP(=O)(O)CC(CCC(=O)O)C(=O)O)C(=O)O)(CC(CCC(=O)N[C@@H](CCP(=O)(O)CC(CCC(=O)O)C(=O)O)C(=O)O)(C4)C2)C3)c2ccccc21 (stereo partly specified) | 0.2 | – | – | – | 0.3 | Kd [3]: 0.3 nM; Activity [7]: 100%
CC1(C)C(/C=C/C2=C(Oc3ccc(S(=O)(=O)[O-])cc3)C(=C/C=C3/N(CCCCS(=O)(=O)O)c4ccccc4C3(C)C)/CCC2)=[N+](CCCCCC(=O)O)c2ccccc21 | – | – | inactive | inactive | – | Activity [7]: 100%
CC1(C)C(C=CC2=C(Oc3ccc(S(=O)(=O)O)cc3)/C(=C/C=C3/N(CCCCCC(=O)N[C@@H](CCP(=O)(O)CC(CCC(=O)O)C(=O)O)C(=O)O)c4ccc(S(=O)(=O)[O-])cc4C3(C)C)CCC2)=[N+](CCCCS(=O)(=O)O)c2ccc(S(=O)(=O)O)cc21 (stereo partly specified) | 3.6 | – | – | – | – | –
CC1(C)C(/C=C/C2=C(Oc3ccc(S(=O)(=O)O)cc3)C(=C/C=C3/N(CCCCS(=O)(=O)O)c4ccc(S(=O)(=O)O)cc4C3(C)C)/CCC2)=[N+](CCCCCC(=O)NCCCCCC(=O)NC23CC4(CCC(=O)O)CC(CCC(=O)O)(CC(CCC(=O)O)(C4)C2)C3)c2ccc(S(=O)(=O)[O-])cc21 | – | – | inactive | inactive | – | –
CC1(C)C(/C=C/C2=C(Oc3ccc(S(=O)(=O)[O-])cc3)C(=C/C=C3\N(CCCCS(=O)(=O)O)c4ccccc4C3(C)C)/CCC2)=[N+](CCCCCC(=O)NC23CC4(CCC(=O)O)CC(CCC(=O)O)(CC(CCC(=O)O)(C4)C2)C3)c2ccccc21 | – | – | inactive | inactive | – | –
